Consider 8 molecules from ChEMBL document CHEMBL1133351, “Synthesis and evaluation of vitamin D-based cationic lipids for gene delivery in vitro” (2000).

Test [1] deals with HeLa. The experiment in a line: Transfection activity of compound was tested in human cervical adenocarcinoma (HeLa) cells (Level of luciferase gene expression is expressed as mean of relative light units (RLU) per well). The class given is functional. The essentials:
(§1)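 Cationic lipid:DOPE (1:1 molar) films hydrated in PBS pH 7.4 (5 mM cationic lipid), bath-sonicated. pCMV-Luc (CMV-driven firefly luciferase) 1 µg in serum-free CHO-S-SFM mixed with 5 nmol lipid in HBSS, 5–10 min RT. Cells 5×10^4/well seeded 24 h prior; 5 h exposure, then FBS; medium replaced at 24 h; lysed 24 h later; luciferase luminescence (10 s), RLU/well, mean of triplicates.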

Test [2] has as its system HEK293. The experiment in a line: Transfection activity of compound was tested in human embryonic kidney (293) cells (Level of luciferase gene expression is expressed as mean of relative light units (RLU) per well). Type of test: functional. The essentials: as §1
Test [3] in a line: Transfection activity of compound was tested in lewis lung carcinoma (3LL) cells (Level of luciferase gene expression is expressed as mean of relative light units (RLU) per well). Type of test: functional, cell-based. The conditions noted are these: Mus musculus. The essentials:
as §1

In test [4] the test system is NIH3T3. Kind of test: Transfection activity of compound was tested in murine embryonic fibroblast (NIH3T3) cells (Level of luciferase gene expression is expressed as mean of relative light units (RLU) per well). The class given is functional, Mus musculus. The essentials: as §1

Each structure is given as a SMILES string.

Consider `C=C1CC[C@H](OC(=O)NCCCCN)C/C1=C/C=C1\CCC[C@]2(C)[C@@H]([C@H](C)/C=C/[C@H](C)C(C)C)CC[C@@H]12.Cl`, for which the RLU/well in test [1] amounted to 930000; in test [2] it was 6.3e+07; in test [3] it was 610000; in test [4], 2.1e+06.

On to `C=C1CC[C@H](OC(=O)NCC[N+](C)(C)C)C/C1=C/C=C1\CCC[C@]2(C)[C@@H]([C@H](C)CCCC(C)C)CC[C@@H]12.[I-]`, for which the RLU/well is 18000 in test [1], 560000 in test [2], 5300 in test [3] and 570000 in test [4].

With `C=C1CC[C@H](OC(=O)NCC[N+](C)(C)C)C/C1=C/C=C1\CCC[C@]2(C)[C@@H]([C@H](C)/C=C/[C@H](C)C(C)C)CC[C@@H]12.[I-]`, the RLU/well was found to be 38000 in test [1], 1.6e+06 in test [2], 4000 in test [3] and 180000 in test [4].

For `C=C1CC[C@H](OC(=O)NCCCCN)C/C1=C/C=C1\CCC[C@]2(C)[C@@H]([C@H](C)CCCC(C)C)CC[C@@H]12.Cl`, the RLU/well in test [1] was determined as 1.7e+06; in test [2], 4.7e+07; in test [3] it was 820000; in test [4] it was 7.8e+06.

For `C=C1CC[C@H](OC(=O)NCCN(CCN)CCN)C/C1=C/C=C1\CCC[C@]2(C)[C@@H]([C@H](C)/C=C/[C@H](C)C(C)C)CC[C@@H]12.Cl`, the RLU/well stood at 540000 in test [1], 4.8e+07 in test [2], 590000 in test [3] and 1.9e+06 in test [4].

Take `C=C1CC[C@H](OC(=O)NCCN(CCN)CCN)C/C1=C/C=C1\CCC[C@]2(C)[C@@H]([C@H](C)CCCC(C)C)CC[C@@H]12.Cl`: the RLU/well in test [1] is 1.4e+06; in test [2] it was 3.2e+07; in test [3] it was 150000; in test [4] it was 690000.

As to `C=C1CC[C@H](OC(=O)NCCN(C)C)C/C1=C/C=C1\CCC[C@]2(C)[C@@H]([C@H](C)/C=C/[C@H](C)C(C)C)CC[C@@H]12.Cl`, the RLU/well was 2.6e+06 in test [1], 3.9e+06 in test [2], 800000 in test [3] and 270000 in test [4].

With `C=C1CC[C@H](OC(=O)NCCN(C)C)C/C1=C/C=C1\CCC[C@]2(C)[C@@H]([C@H](C)CCCC(C)C)CC[C@@H]12.Cl`, the RLU/well in test [1] came out at 290000; in test [2] it was 1.1e+06; in test [3], 220000; in test [4] it was 120000.
